Screening data: PubChem, Broad Institute
Xi reactivation = reactivates the inactive X chromosome in mouse fibroblasts. AID 743238. 0.055% of 360,000 active. activation, % at 7.58 µM. XiGFP mouse fibroblasts, % GFP-positive cells imaging, 3 d; cells co-treated with 5-aza-dC sensitizer; scaled so ellipticine positive control = 100%;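 active means mean normalized replicate activation at least 10% and every replicate at or above 10%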;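 further: 0% = median of on-plate neutral control wells and 100% = ellipticine 6 µM median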
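Assay system – SV40-immortalized XiGFP fibroblast cells, line 68-5-11 · Buffer or medium – DMEM supplemented with 5-aza-dC as sensitizing agent · Dosing – one concentration, pinned · Benchmarks – positive control ellipticine, 6 µM final · Times – 3 days compound exposure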
SR-BI uptake up = activators of SR-BI mediated HDL lipid uptake; CHO ldlA[mSR-BI] cells, DiI-HDL uptake fluorescence, 3 h; 100 = double the neutral-control signal; 0.096% of 320,000 active; AID 504775; activation, % at 12.5 µM;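 active means mean replicate activation of at least 60% and every replicate at or above 60%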;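 further: 0% = median plate neutral-control signal and 100% = twice that signal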
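system = CHO ldlA[mSR-BI] cells, LDL receptor-null, SR-BI overexpressing | medium = Ham's F12 with 0.5% BSA, HEPES 25 mM, pH 7.4 | probe or stimulus = DiI-HDL 10 µg/mL | compound dosing = single-point compound dose | incubation = compound exposure 3 h, 37 °C | technique = DiI fluorescence, bottom read | read-out = cell-associated DiI fluorescence as measure of HDL uptake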
rRNA inh HTS = selective bacterial rRNA inhibition in E. coli. GFP signal change (wild-type ribosome), % (no concentration beside the values). 1.6% of 350,000 active. E. coli WT GFP vs humanized-ribosome RFP mutants, fluorescence, 24 h; stronger effect = lower value; DMSO median 0, no signal -100;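 active means significant combined selectivity score with lowered wild-type GFP, culture density cut under 30%, mutant RFP and density less affected; inactive means any of these conditions unmet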
PvdQ acylase = P. aeruginosa PvdQ acylase inhibition; purified PvdQ acylase, fluorescence plate reader; AID 488965; inhibition, % at 10 µM; 0.063% of 340,000 active; in the data active means inhibition above about 30%, passing the limit was not always enough;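 further: 0% = vehicle neutral wells and 100% = reference inhibitor wells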
SR-BI HDL uptake = mouse SR-BI HDL lipid transfer inhibition | Q61009 | ldlA[mSR-BI] CHO cells, DiI-HDL uptake fluorescence, 3 h | inhibition, % at 12.5 µM | 0.96% of 320,000 active | AID 488896;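 active means mean replicate inhibition of at least 70% and a set share of replicates each scoring 70 or more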;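 further: 0% = median of neutral control wells and 100% = median of positive control wells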
dFosB act-1 = mouse delta FosB homodimer activation | activation, % at 25 µM | 0.99% of 340,000 active | AID 493131 | purified delta FosB, TAMRA-CDK5 oligo fluorescence polarization; percent of positive-control signal above neutral wells;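 active means mean activation above about 17%, with every replicate also reaching it, limit read from the data, passing the limit was not always enough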
Target sequence (P13346 whole entry, looked up): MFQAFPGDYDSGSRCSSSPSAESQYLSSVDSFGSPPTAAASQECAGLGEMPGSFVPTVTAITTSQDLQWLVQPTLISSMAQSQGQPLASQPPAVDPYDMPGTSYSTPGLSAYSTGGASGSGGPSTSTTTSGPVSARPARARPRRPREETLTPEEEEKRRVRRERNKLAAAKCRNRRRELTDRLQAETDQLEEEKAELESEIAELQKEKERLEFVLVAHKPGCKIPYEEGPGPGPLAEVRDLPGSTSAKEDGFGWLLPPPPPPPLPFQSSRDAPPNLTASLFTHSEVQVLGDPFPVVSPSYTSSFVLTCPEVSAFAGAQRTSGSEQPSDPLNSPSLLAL
dFosB act-2 = enhances mouse delta FosB homodimer binding to DNA; purified delta FosB, TAMRA-CDK5 oligo fluorescence polarization; normalised: neutral wells 0, positive control 100; activation, % at 24.9 µM; shares compounds with dFosB act-1; 2,400 tested, under 10 active;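 active means highest replicate activation at or above 34% and every replicate reaching that threshold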;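 further: higher polarization means more probe DNA bound by delta FosB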
Active calls of the source: *. In the library only some 2.6% were active in any assay of this set; here they are far more common.

Results for COc1cc2c(cc1OC)C(c1ccc(-c3ccc(Cl)cc3Cl)o1)=NCC2 ?
SR-BI uptake up: -1; PvdQ acylase: -1; SR-BI HDL uptake: 1; dFosB act-1: 34*; dFosB act-2: -30

How did COc1ccc(C2c3c(ncn(Cc4ccco4)c3=N)Oc3ccc4ccccc4c32)cc1 (stereo not given) do in these assays?
Xi reactivation: 0; SR-BI uptake up: -11; rRNA inh HTS: -23; PvdQ acylase: -8; SR-BI HDL uptake: 11; dFosB act-1: 45*; dFosB act-2: -1

How did CC(C)NC(=S)N/N=C/c1ccccc1[N+](=O)[O-] do in these assays?
Xi reactivation: 0; SR-BI uptake up: -2; rRNA inh HTS: 12; PvdQ acylase: -1; SR-BI HDL uptake: 2; dFosB act-1: 8

How did COc1cccc(C(=O)N=c2sc3cc(S(C)(=O)=O)ccc3n2C)c1 do in these assays?
Xi reactivation: 0; SR-BI uptake up: -35; rRNA inh HTS: 6; PvdQ acylase: 9; SR-BI HDL uptake: 35; dFosB act-1: 27*; dFosB act-2: 2

What do the screens show for `O=C(NNC(=O)c1cccc(S(=O)(=O)N2CCN(c3ccccc3)CC2)c1)c1ccc(Cl)cc1`?
SR-BI uptake up: 15; PvdQ acylase: 0; SR-BI HDL uptake: -15; dFosB act-1: 58*; dFosB act-2: 1

Results for COc1ccc(C(=O)Nc2nc(-c3ccccc3)c(C(C)=O)s2)c(OC)c1 ?
Xi reactivation: 0; SR-BI uptake up: -21; rRNA inh HTS: 6; PvdQ acylase: 4; SR-BI HDL uptake: 21; dFosB act-1: 32*; dFosB act-2: 3

How did COc1ccc(S(=O)(=O)N2CC[C@@H]3[C@@H](CO)Nc4ccc(Br)cc4[C@@H]32)cc1 do in these assays?
Xi reactivation: 0; rRNA inh HTS: -22

How did CS/C(=N\S(=O)(=O)c1cccs1)Nc1ccc(F)c(Cl)c1 do in these assays?
Xi reactivation: 0; SR-BI uptake up: 21; rRNA inh HTS: -13; PvdQ acylase: 11; SR-BI HDL uptake: -21; dFosB act-1: -3

Results for C[C@H](CO)N1C[C@H](C)[C@H](CN(C)Cc2ccc(C(=O)Nc3ccccc3N)cc2)Oc2ccc(NC(=O)Nc3ccc4c(c3)OCO4)cc2CC1=O ?
Xi reactivation: 3; rRNA inh HTS: -19

Results for Cc1cccc(NC(=O)CSc2nc(N)c(NC(=O)c3ccccc3F)c(=O)[nH]2)c1 ?
Xi reactivation: 0; SR-BI uptake up: 39; rRNA inh HTS: 5; PvdQ acylase: -11; SR-BI HDL uptake: -39; dFosB act-1: inconclusive

How did CC(=O)c1c(C)[nH]c(C(=O)OCc2c(F)cccc2Cl)c1C do in these assays?
Xi reactivation: 0; SR-BI uptake up: -46; rRNA inh HTS: 8; PvdQ acylase: 25; SR-BI HDL uptake: 46; dFosB act-1: 21*; dFosB act-2: 0

How did Cc1ccnc(NC(=O)c2cccc(NC(=O)c3ccc(Cl)c(Cl)c3)c2)c1 do in these assays?
Xi reactivation: 0; SR-BI uptake up: -74; rRNA inh HTS: 11; PvdQ acylase: -7; SR-BI HDL uptake: inconclusive; dFosB act-1: 48*; dFosB act-2: -2

Results for COc1ccc(C(=O)OCC(=O)NCCN2C(=O)CSC2=O)cc1[N+](=O)[O-] ?
Xi reactivation: 0; SR-BI uptake up: 0; rRNA inh HTS: 0; PvdQ acylase: 1; SR-BI HDL uptake: 0; dFosB act-1: 2

What do the screens show for `O=C(Nc1ccc2c(c1)OCCO2)c1ccccn1`?
Xi reactivation: 0; SR-BI uptake up: 6; rRNA inh HTS: 5; PvdQ acylase: 14; SR-BI HDL uptake: -6; dFosB act-1: -12

What do the screens show for `O=C(N/N=C/c1ccc(Cl)c([N+](=O)[O-])c1)c1cc(-c2ccc3c4c(cccc24)CC3)n[nH]1`?
Xi reactivation: 0; SR-BI uptake up: -61; rRNA inh HTS: 3; PvdQ acylase: -8; SR-BI HDL uptake: 61; dFosB act-1: 38*; dFosB act-2: 7
